Assay results reported in ChEMBL document CHEMBL1122388, “beta 1-selective adrenoceptor antagonists. 2. 4-ether-linked phenoxypropanolamines” (J Med Chem, 1983).

Experiments:
[1] = target: Adrenergic receptor beta (Rattus norvegicus) (UniProt P18090+P10608+P26255); assay: Beta agonistic activity as the dose required to increase heart rate by 30 beats/min in anesthetized rats upon intravenous administration; assay type: functional, organism-based
Method in brief: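 Rats anesthetized with pentobarbitone sodium (75 mg/kg ip), reserpine-pretreated (5 mg/kg ip) 20-24 h earlier. Single doses of test compound given into tail vein, up to 20 animals depending on activity; blood pressure and heart rate recorded. ED30 (dose raising heart rate 30 beats/min) with 95% confidence limits from log dose-response linear regression.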

[2] = target: Beta-1 adrenergic receptor (Rattus norvegicus) (UniProt P18090); assay: Beta-1 adrenoceptor blocking activity as the dose required to inhibit 50% of tachycardia in anesthetized rats; assay type: functional
Chain of Beta-1 adrenergic receptor (Rattus norvegicus) (P18090 whole entry, looked up): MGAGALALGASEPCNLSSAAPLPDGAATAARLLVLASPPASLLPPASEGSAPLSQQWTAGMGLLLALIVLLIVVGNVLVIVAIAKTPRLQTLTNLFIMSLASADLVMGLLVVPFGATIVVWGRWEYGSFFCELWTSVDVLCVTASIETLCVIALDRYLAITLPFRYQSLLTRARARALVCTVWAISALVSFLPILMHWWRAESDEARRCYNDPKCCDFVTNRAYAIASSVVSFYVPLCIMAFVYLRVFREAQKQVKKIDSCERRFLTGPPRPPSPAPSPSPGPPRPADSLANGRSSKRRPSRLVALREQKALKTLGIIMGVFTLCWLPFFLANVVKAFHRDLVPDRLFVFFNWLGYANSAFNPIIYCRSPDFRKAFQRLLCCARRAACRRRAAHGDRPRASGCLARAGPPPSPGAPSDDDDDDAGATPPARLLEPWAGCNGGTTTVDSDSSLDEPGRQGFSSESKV
Method in brief: (§1)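 Isoprenaline (0.1 µg/kg) and test compound in saline given into right femoral vein; blood pressure from left carotid artery, heart rate by tachograph triggered from arterial pulse. Test compound injected 5 min after isoprenaline, cumulative doses up to, in most cases, 2 mg/kg. Six rats per compound; ED50 with 95% confidence limits from log dose-response linear regression.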

[3] = target: Beta-2 adrenergic receptor (Rattus norvegicus) (UniProt P10608); assay: Beta-2 adrenergic receptor antagonist activity as the dose required to inhibit 50% of vasodepressor response in anesthetized rats
Chain of Beta-2 adrenergic receptor (Rattus norvegicus) (P10608 whole entry, looked up): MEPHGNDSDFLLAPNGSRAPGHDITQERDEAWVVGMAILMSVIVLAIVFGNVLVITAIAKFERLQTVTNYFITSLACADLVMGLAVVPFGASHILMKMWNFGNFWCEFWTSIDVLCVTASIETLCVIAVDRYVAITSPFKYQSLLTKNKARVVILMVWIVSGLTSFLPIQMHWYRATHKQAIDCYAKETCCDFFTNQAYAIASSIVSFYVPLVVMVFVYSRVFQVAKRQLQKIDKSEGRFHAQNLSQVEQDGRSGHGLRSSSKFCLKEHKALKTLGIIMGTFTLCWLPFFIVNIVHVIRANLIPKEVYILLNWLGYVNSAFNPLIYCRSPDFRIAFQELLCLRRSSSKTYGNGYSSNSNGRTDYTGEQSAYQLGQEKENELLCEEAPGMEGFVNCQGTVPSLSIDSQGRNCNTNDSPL

[4] = target: Beta-1 adrenergic receptor (Rattus norvegicus) (UniProt P18090); assay: Compound was tested for beta-1 adrenergic receptor blocking activity as the dose required to inhibit 50% of tachycardia in anesthetized rats; assay type: functional; method in brief: as §1

Compound | ED30 [1] [mg/kg] | ED50 [2] [mg/kg] | ED50 [3] [mg/kg] | ED50 [4] [mg/kg]
Cc1cc(OCCOCCc2ccccc2)ccc1OCC(O)CNC(C)C (centres undefined) | 0.057 | 0.572 | > 2 | –
Cc1ccc(CCOCCOc2ccc(OCC(O)CNC(C)C)cc2)cc1 (centres undefined) | 0.022 | 0.066 | > 2 | –
COc1ccc(CCOCCOc2ccc(OCC(O)CNC(C)C)cc2)cc1 (centres undefined) | 0.009 | 0.344 | > 2 | –
CC(C)NC[C@H](O)COc1ccc(OCCOCCc2ccc(F)cc2)cc1 (stereo in doubt; 14b) | > 1 | > 2 | > 2 | –
CC(C)NCC(O)COc1ccc(OCCOCCc2ccc(F)cc2)cc1 (centres undefined) | 0.037 | 0.003 | > 2 | –
CC(C)NCC(O)COc1ccc(CC(N)=O)cc1 (centres undefined) | > 1 | 0.091 | – | –
CC(C)NCC(O)COc1ccc(OCCOCCc2ccc(C#N)cc2)cc1 (centres undefined) | 0.032 | 0.654 | > 2 | –
CC(C)(C)NCC(O)COc1ccc(OCCOCCc2ccc(F)cc2)cc1 (centres undefined) | 0.024 | 0.002 | > 2 | –
CC(C)NCC(O)COc1ccc(OCCOCCOc2ccccc2)cc1 (centres undefined) | 0.017 | 0.041 | > 5 | –
CC(C)NC[C@H](O)COc1ccc(OCCOCCc2ccc(F)cc2)cc1 (stereo in doubt; 14a) | 0.019 | 0.004 | > 2 | –
CC(C)NCC(O)COc1ccc(OCCOCCc2ccc(F)cc2)cc1F (centres undefined) | 0.045 | 0.001 | > 2 | –
CC(=O)Nc1ccc(CCOCCOc2ccc(OCC(O)CNC(C)C)cc2)cc1 (centres undefined) | 0.029 | > 2 | > 2 | –
CC(C)NCC(O)COc1ccc(OCCOCCc2ccccc2)cc1 (centres undefined) | 0.02 | 0.015 | > 50 | –
CSc1ccc(CCOCCOc2ccc(OCC(O)CNC(C)C)cc2)cc1 (centres undefined) | 0.042 | 0.174 | > 2 | –
CC(C)NCC(O)COc1ccc(OCCOCCc2ccc(F)cc2)c(F)c1 (centres undefined) | > 1 | 0.001 | > 2 | –
CC(C)(C)NCC(O)COc1ccc(OCCOCCc2ccccc2)cc1 (centres undefined) | 0.022 | 0.018 | 0.979 | –
CC(C)NCC(O)COc1ccc(CCOCCc2ccccc2)cc1 (centres undefined) | > 1 | – | > 2 | 0.163
COCCc1ccc(OCC(O)CNC(C)C)cc1 (centres undefined) | > 1 | 0.25 | – | –
CC(C)NCC(O)COc1ccc(OCCOCCc2ccccc2)cc1Cl (centres undefined) | 0.016 | 0.025 | 0.834 | –
CC(C)NCC(O)COc1ccc(OCCOCCOc2ccc(OCC(O)CNC(C)C)cc2)cc1 (centres undefined) | 0.005 | 0.052 | > 10 | –
CC(C)NCC(O)COc1ccc(CCOCCOc2ccccc2)cc1 (centres undefined) | > 1 | – | 0.924 | 0.068
CC(C)NCC(O)COc1ccc(OCCOCCc2ccc(Cl)cc2)cc1 (centres undefined) | 0.032 | 0.627 | > 2 | –
